Converted amounts (≈) assume the structure as drawn.
Key:
[1] = Clearance in Wistar rat at 1 mg/kg, iv […]; assay type: ADME, organism-based; conditions: in vivo
Method in brief: (§1)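 Male Wistar rats dosed at 1 mg/kg iv (group 1) and 1 mg/kg po (group 2). Plasma aliquots precipitated with methanol containing a structural analogue as internal standard, then analyzed by HPLC-MS/MS for time/concentration values. PK parameters (terminal t1/2, CL, F) derived from these profiles.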

[2] = Half life in Wistar rat at 1 mg/kg, iv […]; assay type: ADME, organism-based; conditions: in vivo; method in brief: as §1
B1 bradykinin receptor = target: T1, B1 bradykinin receptor (Homo sapiens, UniProt P46663); assay: Antagonist activity at bradykinin B1 receptor in human IMR90 cells assessed as inhibition of des-Arg-bradykinin-mediated calcium mobilization; assay type: functional, cell-based, IMR-90; conditions: in the assay text read “des-Arg-kallidin-mediated” for “des-Arg-bradykinin-mediated”
T1 sequence (P46663 whole entry): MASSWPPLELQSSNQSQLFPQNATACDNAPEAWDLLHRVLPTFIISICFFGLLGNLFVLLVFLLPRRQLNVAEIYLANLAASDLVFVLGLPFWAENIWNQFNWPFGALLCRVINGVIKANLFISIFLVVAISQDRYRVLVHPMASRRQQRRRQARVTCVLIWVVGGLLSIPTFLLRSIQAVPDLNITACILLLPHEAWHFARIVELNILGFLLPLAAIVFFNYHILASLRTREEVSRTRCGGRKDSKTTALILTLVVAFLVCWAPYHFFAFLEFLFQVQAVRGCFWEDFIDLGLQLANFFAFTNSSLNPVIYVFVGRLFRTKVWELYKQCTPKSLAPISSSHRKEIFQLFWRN
Method in brief: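 Human lung fibroblast IMR-90 cells pretreated with IL-1 beta; B1 receptor functional activity read as inhibition of DAKD-mediated calcium mobilization (CAM assay). Values are the numerical average of at least two experiments.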

[3] = Oral bioavailability in Wistar rat at 1 mg/kg; assay type: ADME, organism-based; conditions: in vivo; method in brief: as §1
Homo sapiens = species on record: Homo sapiens; assay: Protein binding in human plasma; conditions: read-out: PPB (converted)
[4] = Compound remaining in PBS buffer after 5 days; assay type: physicochemical; conditions: read-out: Stability
Method in brief: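 Chemical stability: compound incubated in PBS buffer at 50 °C for 5 days; percent remaining determined.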

[5] = Apparent permeability from apical to basolateral side of human Caco-2 cell; assay type: ADME, cell-based
Method in brief: (§2)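 Bidirectional permeability through Caco-2 cell monolayers; Papp measured apical-to-basolateral and basolateral-to-apical, with efflux ratio taken as B–A over A–B.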

[6] = Metabolic stability in human liver microsomes after 1 hr; assay type: ADME, Microsome; conditions: read-out: Stability
Method in brief: (§3)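 Incubation with human or rat liver microsomes for 1 h; percent parent remaining reported.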

Hepatocyte = assay: Cytotoxicity against human hepatocytes; assay type: cell-based
Method in brief: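 Cell viability in plateable cryopreserved human hepatocytes exposed to a range of concentrations up to 100 µM for 24 h at 37 °C; resazurin substrate, resorufin product detected by fluorimetry.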

Caco-2 = assay: Ratio of permeability from basolateral to apical side to apical to basolateral side in human Caco-2 cells; assay type: ADME, cell-based; method in brief: as §2
[7] = Apparent permeability from basolateral to apical side of human Caco-2 cell; assay type: ADME, cell-based; method in brief: as §2
[8] = Metabolic stability in rat liver microsomes after 1 hr; assay type: ADME, Microsome; conditions: read-out: Stability; method in brief: as §3
[9] = Aqueous Solubility in PBS buffer; assay type: physicochemical

## Cc1nc(-c2c(F)cc(Cl)cc2-c2cnc([C@@H](C)NC(=O)N(C)O)c(F)c2)no1
[1]
  clearance: 58 mL/min/kg
[2]
  half-life: 12 min
B1 bradykinin receptor
  IC50: 1.2 nM
[3]
  bioavailability: 8%

## Cc1nc(-c2c(F)cc(Cl)cc2-c2cnc(CNC(=O)N(C)O)c(F)c2)no1
B1 bradykinin receptor
  IC50: 17 nM

## Cc1nc(-c2c(F)cccc2-c2cnc([C@@H](C)NC(=O)N(C)O)c(F)c2)no1
B1 bradykinin receptor
  IC50: 31 nM

## Cn1nnc(-c2c(F)cc(Cl)cc2-c2cnc(CNC(=O)N(O)C3CCCCC3)c(F)c2)n1
B1 bradykinin receptor
  IC50: 3.9 nM

## CC(C)N(O)C(=O)NCc1ncc(-c2cc(Cl)cc(F)c2-c2nnn(C)n2)cc1F
B1 bradykinin receptor
  IC50: 1 nM

## Cn1nnc(-c2c(F)cc(Cl)cc2-c2cnc(CNC(=O)N(O)C(C)(C)C)c(F)c2)n1
B1 bradykinin receptor
  IC50: 1.4 nM

## CN(O)C(=O)NCc1ncc(-c2cc(Cl)cc(F)c2-c2nnn(C)n2)cc1F
B1 bradykinin receptor
  IC50: 17 nM

## Cc1nc(-c2c(F)cc(Cl)cc2-c2cnc([C@@H](C)NC(=O)N(C)O)c(C)c2)no1
B1 bradykinin receptor
  IC50: 3.6 nM

## Cc1nc(-c2c(F)cc(Cl)cc2-c2ccc(CNC(=O)N(C)O)cc2)no1
B1 bradykinin receptor
  IC50: > 100 nM

## Cn1nnc(-c2c(F)cc(Cl)cc2-c2cnc(CNC(=O)NO)c(F)c2)n1
B1 bradykinin receptor
  IC50: 59 nM

## Cn1nnc(-c2c(F)cc(Cl)cc2-c2cnc(CNC(=O)N(O)C3CCC(F)(F)CC3)c(F)c2)n1
Homo sapiens
  fraction unbound: 0.013
[4]
  remaining at 120 h: > 99%
[1]
  clearance: 13 mL/min/kg
[5]
  Papp A→B: 24 ×10⁻⁶ cm/s
[2]
  half-life: 47 min
[6]
  remaining at 1 h: 61%
Hepatocyte
  Activity: Non-toxic
Caco-2
  Ratio: < 3
B1 bradykinin receptor
  IC50: 0.19 nM
[3]
  bioavailability: 78%
[7]
  Papp B→A: 43 ×10⁻⁶ cm/s
[8]
  remaining at 1 h: 84%
[9]
  solubility: 39 µM (≈ 20 µg/mL)

## Cn1nnc(-c2c(F)cc(Cl)cc2-c2cnc(CNC(=O)N(O)C(CF)CF)c(F)c2)n1
[1]
  clearance: 8 mL/min/kg
[2]
  half-life: 80 min
B1 bradykinin receptor
  IC50: 0.5 nM
[3]
  bioavailability: 86%

## Cc1nc(-c2c(Cl)cc(Cl)cc2-c2cnc([C@@H](C)NC(=O)N(C)O)c(F)c2)no1
B1 bradykinin receptor
  IC50: 2.3 nM

## Cc1nc(-c2c(F)cc(Cl)cc2-c2ccc(CNC(=O)N(C)O)c(F)c2)no1
B1 bradykinin receptor
  IC50: 32 nM

## Cn1nnc(-c2c(F)cc(Cl)cc2-c2cnc(CNC(=O)N(O)C3CCCC3)c(F)c2)n1
B1 bradykinin receptor
  IC50: 0.8 nM

## CCN(O)C(=O)NCc1ncc(-c2cc(Cl)cc(F)c2-c2nnn(C)n2)cc1F
B1 bradykinin receptor
  IC50: 4.6 nM

Source: ChEMBL document CHEMBL1159049, “Novel small molecule bradykinin B1 receptor antagonists. Part 3: hydroxyurea derivatives” (Bioorg Med Chem Lett, 2010)
